Published values pooled from the literature.
Compare with care: the assays were run in different laboratories.
Effect on: metabolic stability
Host: human

SMILES	system	setting	half-life
O=C(NC1CCC1)c1ccc2nc(-c3cccc(NS(=O)(=O)NCCN4CCCCC4)c3)cn2c1	liver microsomes	1 µM	21 min
CCCCCCCc1c(C)nc2cc(OC)ccc2c1O	liver microsomes	1 µM	10.2 min
O=C(OC(C(F)(F)F)C(F)(F)F)N1Cc2ccc(OCCN3CCOCC3)cc2C1	liver microsomes		40 min
O=C(N[C@H](Cc1c[nH]c2ccccc12)C(=O)Nc1ccncc1)c1ccc(-c2ccc(F)c(F)c2)cc1F	liver microsomes		18 min
COc1ccc2nc3cc(Cl)ccc3c(Nc3cc(CN4CCCC4)c(O)c(CN4CCCC4)c3)c2n1	hepatocytes	1 µM	468 min
CC(C)(C)c1ccc(O)c(CN(Cc2cc(C(C)(C)C)ccc2O)C2CCC(NC(N)=O)CC2)c1 (stereo not shown)	liver microsomes	1 µM, pH 7.4	39.8 min
O=C1CCN(C(=O)Nc2ccc(F)c(C(F)F)c2)[C@@H]2CCCC[C@H]12	liver microsomes		> 56 min
CNS(=O)(=O)Cc1ccc2[nH]cc(CCN(C)C)c2c1	hepatocytes	5 µM	448 min
CCCCOC(=O)NS(=O)(=O)c1sc(CC(C)C)cc1-c1ccc2c(c1)CCN(C(C)=O)C2	liver microsomes	1 µM, pH 7.4	8.7 min
COc1ccc([C@@H]2Sc3ccccc3N(CCN(C)C)C(=O)[C@@H]2OC(C)=O)cc1	hepatocytes	1 µM	91.8 min
CC[C@@H]1C=CC(=O)O[C@@H]1C[C@@H](OC)[C@H](C)[C@H](OC)[C@@H](C)Cc1ccc(F)cc1	liver microsomes		< 2.3 min
CCOc1ccc2ccc(=O)oc2c1	liver microsomes	1 µM, pH 7.4	10 min
CCS(=O)(=O)Nc1cccc(-c2cn(C)c(=O)c3ccccc23)c1	liver microsomes		315 min
O=S(=O)(Nc1cccc(-c2nnn[nH]2)c1)c1ccc(Cl)c2nonc12	liver microsomes		200 min
CN1CCN(C(c2ccccc2)c2ccc(Cl)cc2)CC1 (racemic)	liver microsomes		> 100 min
CCNc1nc2c(c(N3CC(=O)Nc4cc(OC)ccc43)n1)CCC2	liver microsomes		16.7 min
CCCCOC(=O)NS(=O)(=O)c1sc(CC(C)C)cc1-c1cccc2c1CN(C(C)=O)C2	liver microsomes	1 µM, pH 7.4	15 min
Cc1ccc(S(=O)(=O)Nc2cccc(-c3nnn[nH]3)c2)cc1C	liver microsomes		2 min
O=C(N[C@H](Cc1c[nH]c2ccccc12)C(=O)Nc1ccncc1)c1ccc(-c2cccc(F)c2)cc1F	liver microsomes		18 min
CC(C)(C)C[C@@H]1N[C@@H](C(=O)N[C@H]2C[C@@](C)(O)C2)[C@H](c2cccc(Cl)c2F)[C@]12C(=O)Nc1cc(Cl)ccc12	liver microsomes		> 60 min
CCOC(=O)NS(=O)(=O)c1sc(CC(C)C)cc1-c1ccc2c(c1)CN(C)C(=O)C2	liver microsomes	1 µM, pH 7.4	7.8 min
O=C(CC1Cc2ccccc2C1)N[C@H](CN1CCCC1)[C@H](O)c1ccc2c(c1)OCCO2	liver microsomes		28 min
CCCN(C)Cc1cc(-c2[nH]c3cccc(F)c3c(=O)c2C)ccc1Cc1ccc(OC(F)(F)F)cc1	liver microsomes		1.67 min
CCOC(=O)NS(=O)(=O)c1sc(CC(C)C)cc1-c1ccc2c(c1)CN(C(=O)OCC)C2	liver microsomes	1 µM, pH 7.4	2.3 min
Cc1cccc(-n2ncc(Cl)c(Cl)c2=O)c1	liver microsomes		6.6 min
C[C@H](CCCOc1cccc(CO)c1)[C@H]1CC[C@H]2[C@@H]3CC=C4C[C@@H](O)CC[C@]4(C)[C@H]3CC[C@]12C	liver microsomes	1 µM, pH 7.4	330 min
C/C=C/C[C@H](C)[C@@H](OC)[C@@H](C)[C@H](O)C[C@H]1OC(=O)C=C[C@H]1CC	liver microsomes		6.7 min
CC(C)NCC(O)COc1cccc2ccccc12 (stereo not shown)	liver microsomes	1 µM	57.8 min
